Test results reported in ChEMBL document CHEMBL5696442, “Discovery of type II inhibitors of TGFβ-activated kinase 1 (TAK1) and mitogen-activated protein kinase kinase kinase kinase 2 (MAP4K2)” (J Med Chem, 2015).

Legend:
[1] = Inhibition of IL-1 induced p38 MAPK phosphorylation level in TAK1 deficient mouse MEF cells at 500 nM incubated for 1 hr followed by IL-1 stimulation by Western blot analysis relative to control; type: functional
[2] = molecular target: Cyclin-dependent kinase 10 (Homo sapiens) (UniProt Q15131); experiment: Inhibition of CDK10 Lys2 labeling site in human A-375 cells at 5 uM by KiNativ Profiling analysis relative to control; type: cell-based
Sequence of Cyclin-dependent kinase 10 (Homo sapiens) (Q15131 whole entry): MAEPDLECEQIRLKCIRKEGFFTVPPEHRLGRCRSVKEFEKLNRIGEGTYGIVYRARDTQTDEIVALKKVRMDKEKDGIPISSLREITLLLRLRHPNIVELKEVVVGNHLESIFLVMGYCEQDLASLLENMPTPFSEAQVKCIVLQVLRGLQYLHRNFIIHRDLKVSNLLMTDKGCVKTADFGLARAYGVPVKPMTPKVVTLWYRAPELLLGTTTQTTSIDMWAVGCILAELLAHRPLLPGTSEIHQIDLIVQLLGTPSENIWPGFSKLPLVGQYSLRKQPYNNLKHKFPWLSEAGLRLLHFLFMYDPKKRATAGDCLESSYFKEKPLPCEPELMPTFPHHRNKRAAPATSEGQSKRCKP
Procedure, shortened: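 Intact A375 melanoma cells were treated with compound at 5 or 0.5 μM, then lysed. Lysate kinases were labeled with a lysine-reactive ATP or ADP-biotin probe (KiNativ). Inhibition is read as protection of each kinase labeling site from probe labeling.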

[3] = molecular target: Tyrosine-protein kinase JAK1 (Homo sapiens) (UniProt P23458); experiment: Inhibition of JAK1 domain2 Lys1 labeling site in human A-375 cells at 5 uM by KiNativ Profiling analysis relative to control; type: cell-based
[4] = molecular target: T1, Kinase suppressor of Ras 1 (Homo sapiens) (UniProt Q8IVT5); experiment: Inhibition of KSR1 ACT labeling site harbouring SKNVFYDNGK in human A-375 cells at 5 uM by KiNativ Profiling analysis relative to control; type: cell-based
T1 sequence (whole entry): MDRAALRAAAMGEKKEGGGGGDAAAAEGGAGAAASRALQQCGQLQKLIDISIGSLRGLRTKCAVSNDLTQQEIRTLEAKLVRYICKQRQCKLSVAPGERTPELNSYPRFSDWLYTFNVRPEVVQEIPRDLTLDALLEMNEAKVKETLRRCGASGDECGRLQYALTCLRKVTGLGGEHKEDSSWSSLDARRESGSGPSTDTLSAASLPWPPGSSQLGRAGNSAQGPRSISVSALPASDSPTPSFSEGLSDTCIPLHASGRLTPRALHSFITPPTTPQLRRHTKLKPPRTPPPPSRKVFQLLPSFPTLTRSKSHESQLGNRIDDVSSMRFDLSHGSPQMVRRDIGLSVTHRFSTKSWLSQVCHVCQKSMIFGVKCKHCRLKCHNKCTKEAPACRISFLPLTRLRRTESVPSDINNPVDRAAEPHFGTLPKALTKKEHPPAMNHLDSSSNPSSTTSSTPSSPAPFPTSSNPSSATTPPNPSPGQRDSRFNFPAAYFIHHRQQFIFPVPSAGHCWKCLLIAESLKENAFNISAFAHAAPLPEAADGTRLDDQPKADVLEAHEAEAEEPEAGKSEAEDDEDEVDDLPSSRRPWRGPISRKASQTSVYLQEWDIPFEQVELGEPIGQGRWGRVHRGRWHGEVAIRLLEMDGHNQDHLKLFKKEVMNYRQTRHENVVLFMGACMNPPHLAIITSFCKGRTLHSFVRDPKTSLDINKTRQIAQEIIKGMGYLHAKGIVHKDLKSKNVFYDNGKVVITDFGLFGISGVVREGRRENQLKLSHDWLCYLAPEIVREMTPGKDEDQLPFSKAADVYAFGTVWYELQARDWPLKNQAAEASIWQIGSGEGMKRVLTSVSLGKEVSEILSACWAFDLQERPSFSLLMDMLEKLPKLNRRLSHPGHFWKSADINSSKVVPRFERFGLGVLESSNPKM

[5] = molecular target: Cyclin-dependent kinase 17 (Homo sapiens) (UniProt Q00537); experiment: Inhibition of PCTAIRE2 Lys1 labeling site harbouring SKLTENLVALKEIRLEHEEGAPCTAIR in human A-375 cells at 5 uM by KiNativ Profiling analysis relative to control; type: cell-based
[6] = molecular target: Ribosomal protein S6 kinase alpha-3 (Homo sapiens) (UniProt P51812); experiment: Inhibition of RSK2 domain2 Protein Kinase Domain in human A-375 cells at 5 uM by KiNativ Profiling analysis relative to control; type: cell-based
Sequence of Ribosomal protein S6 kinase alpha-3 (Homo sapiens) (P51812 whole entry, the tested form may be a part): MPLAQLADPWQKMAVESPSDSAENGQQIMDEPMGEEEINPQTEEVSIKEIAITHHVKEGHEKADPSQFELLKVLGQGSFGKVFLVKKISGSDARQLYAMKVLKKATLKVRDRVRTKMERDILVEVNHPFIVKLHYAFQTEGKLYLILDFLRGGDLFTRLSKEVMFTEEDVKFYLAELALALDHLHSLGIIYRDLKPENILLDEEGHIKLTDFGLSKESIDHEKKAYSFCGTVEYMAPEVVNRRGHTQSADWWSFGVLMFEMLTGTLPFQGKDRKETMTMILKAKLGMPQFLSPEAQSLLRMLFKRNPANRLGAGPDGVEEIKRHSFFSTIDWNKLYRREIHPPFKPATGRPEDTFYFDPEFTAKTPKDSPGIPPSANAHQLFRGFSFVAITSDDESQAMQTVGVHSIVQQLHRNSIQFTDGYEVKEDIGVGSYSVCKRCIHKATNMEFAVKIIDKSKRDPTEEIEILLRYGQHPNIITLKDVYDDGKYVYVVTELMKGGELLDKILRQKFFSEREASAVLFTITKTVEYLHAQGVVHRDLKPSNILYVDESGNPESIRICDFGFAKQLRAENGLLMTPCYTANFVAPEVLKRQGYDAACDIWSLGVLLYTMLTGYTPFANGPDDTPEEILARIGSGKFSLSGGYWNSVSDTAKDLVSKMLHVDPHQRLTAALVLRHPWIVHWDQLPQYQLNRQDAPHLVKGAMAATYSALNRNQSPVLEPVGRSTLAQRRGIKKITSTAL
Procedure, shortened: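 Live A375 melanoma cells treated with compound at 5 or 0.5 μM, then lysed. Lysate kinases were labeled with a lysine-reactive ATP or ADP-biotin probe. Inhibition was read as protection of labeling sites from the probe.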

[7] = molecular target: Calcium/calmodulin-dependent protein kinase type II subunit delta (Homo sapiens) (UniProt Q13557); experiment: Inhibition of CaMK2d Lys1 labeling site in human A-375 cells at 0.5 uM by KiNativ Profiling analysis relative to control; type: cell-based
Procedure, shortened: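 Live A375 melanoma cells were treated with compound at 5 or 0.5 μM. The cells were then lysed, and the lysates were labeled with a lysine-reactive ATP or ADP-biotin acyl probe (KiNativ). Inhibition is the compound's protection of each kinase labeling-site peptide from probe labeling, relative to untreated control.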

[8] = molecular target: Serine/threonine-protein kinase Nek7 (Homo sapiens) (UniProt Q8TDX7); experiment: Inhibition of NEK7 Lys1 labeling site in human A-375 cells at 0.5 uM by KiNativ Profiling analysis relative to control; type: cell-based
Sequence of Serine/threonine-protein kinase Nek7 (Homo sapiens) (Q8TDX7 whole entry, looked up): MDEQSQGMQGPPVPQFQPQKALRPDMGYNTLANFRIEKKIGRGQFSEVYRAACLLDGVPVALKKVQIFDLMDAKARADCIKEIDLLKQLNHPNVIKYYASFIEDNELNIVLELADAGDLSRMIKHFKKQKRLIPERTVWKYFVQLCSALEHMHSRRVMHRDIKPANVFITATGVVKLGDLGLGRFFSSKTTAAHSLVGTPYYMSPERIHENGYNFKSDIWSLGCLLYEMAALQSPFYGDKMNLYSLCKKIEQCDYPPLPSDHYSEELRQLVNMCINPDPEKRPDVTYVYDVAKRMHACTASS

[9] = molecular target: T2, Serine/threonine-protein kinase NLK (Homo sapiens) (UniProt Q9UBE8); experiment: Inhibition of NLK Lys2 labeling site in human A-375 cells at 0.5 uM by KiNativ Profiling analysis relative to control; type: cell-based
T2 sequence (whole entry): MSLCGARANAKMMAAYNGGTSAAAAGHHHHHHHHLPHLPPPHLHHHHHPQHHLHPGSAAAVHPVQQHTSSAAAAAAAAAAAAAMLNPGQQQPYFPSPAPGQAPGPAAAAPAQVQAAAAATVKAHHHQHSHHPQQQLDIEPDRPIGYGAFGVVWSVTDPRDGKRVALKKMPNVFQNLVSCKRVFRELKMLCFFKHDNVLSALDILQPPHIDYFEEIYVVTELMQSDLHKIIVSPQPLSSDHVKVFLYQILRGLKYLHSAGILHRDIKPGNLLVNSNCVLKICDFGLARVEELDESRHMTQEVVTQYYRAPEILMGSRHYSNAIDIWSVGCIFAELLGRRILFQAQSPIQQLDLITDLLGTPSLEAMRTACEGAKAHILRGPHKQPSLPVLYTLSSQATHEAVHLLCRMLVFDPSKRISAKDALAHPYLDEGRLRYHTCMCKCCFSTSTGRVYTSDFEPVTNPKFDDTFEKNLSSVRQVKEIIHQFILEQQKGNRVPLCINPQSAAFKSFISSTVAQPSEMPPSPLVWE

[10] = molecular target: Serine/threonine-protein kinase WNK2 (Homo sapiens) (UniProt Q9Y3S1); experiment: Inhibition of Wnk2 ATP Loop labeling site in human A-375 cells at 0.5 uM by KiNativ Profiling analysis relative to control; type: cell-based
Sequence of Serine/threonine-protein kinase WNK2 (Homo sapiens) (Q9Y3S1 whole entry): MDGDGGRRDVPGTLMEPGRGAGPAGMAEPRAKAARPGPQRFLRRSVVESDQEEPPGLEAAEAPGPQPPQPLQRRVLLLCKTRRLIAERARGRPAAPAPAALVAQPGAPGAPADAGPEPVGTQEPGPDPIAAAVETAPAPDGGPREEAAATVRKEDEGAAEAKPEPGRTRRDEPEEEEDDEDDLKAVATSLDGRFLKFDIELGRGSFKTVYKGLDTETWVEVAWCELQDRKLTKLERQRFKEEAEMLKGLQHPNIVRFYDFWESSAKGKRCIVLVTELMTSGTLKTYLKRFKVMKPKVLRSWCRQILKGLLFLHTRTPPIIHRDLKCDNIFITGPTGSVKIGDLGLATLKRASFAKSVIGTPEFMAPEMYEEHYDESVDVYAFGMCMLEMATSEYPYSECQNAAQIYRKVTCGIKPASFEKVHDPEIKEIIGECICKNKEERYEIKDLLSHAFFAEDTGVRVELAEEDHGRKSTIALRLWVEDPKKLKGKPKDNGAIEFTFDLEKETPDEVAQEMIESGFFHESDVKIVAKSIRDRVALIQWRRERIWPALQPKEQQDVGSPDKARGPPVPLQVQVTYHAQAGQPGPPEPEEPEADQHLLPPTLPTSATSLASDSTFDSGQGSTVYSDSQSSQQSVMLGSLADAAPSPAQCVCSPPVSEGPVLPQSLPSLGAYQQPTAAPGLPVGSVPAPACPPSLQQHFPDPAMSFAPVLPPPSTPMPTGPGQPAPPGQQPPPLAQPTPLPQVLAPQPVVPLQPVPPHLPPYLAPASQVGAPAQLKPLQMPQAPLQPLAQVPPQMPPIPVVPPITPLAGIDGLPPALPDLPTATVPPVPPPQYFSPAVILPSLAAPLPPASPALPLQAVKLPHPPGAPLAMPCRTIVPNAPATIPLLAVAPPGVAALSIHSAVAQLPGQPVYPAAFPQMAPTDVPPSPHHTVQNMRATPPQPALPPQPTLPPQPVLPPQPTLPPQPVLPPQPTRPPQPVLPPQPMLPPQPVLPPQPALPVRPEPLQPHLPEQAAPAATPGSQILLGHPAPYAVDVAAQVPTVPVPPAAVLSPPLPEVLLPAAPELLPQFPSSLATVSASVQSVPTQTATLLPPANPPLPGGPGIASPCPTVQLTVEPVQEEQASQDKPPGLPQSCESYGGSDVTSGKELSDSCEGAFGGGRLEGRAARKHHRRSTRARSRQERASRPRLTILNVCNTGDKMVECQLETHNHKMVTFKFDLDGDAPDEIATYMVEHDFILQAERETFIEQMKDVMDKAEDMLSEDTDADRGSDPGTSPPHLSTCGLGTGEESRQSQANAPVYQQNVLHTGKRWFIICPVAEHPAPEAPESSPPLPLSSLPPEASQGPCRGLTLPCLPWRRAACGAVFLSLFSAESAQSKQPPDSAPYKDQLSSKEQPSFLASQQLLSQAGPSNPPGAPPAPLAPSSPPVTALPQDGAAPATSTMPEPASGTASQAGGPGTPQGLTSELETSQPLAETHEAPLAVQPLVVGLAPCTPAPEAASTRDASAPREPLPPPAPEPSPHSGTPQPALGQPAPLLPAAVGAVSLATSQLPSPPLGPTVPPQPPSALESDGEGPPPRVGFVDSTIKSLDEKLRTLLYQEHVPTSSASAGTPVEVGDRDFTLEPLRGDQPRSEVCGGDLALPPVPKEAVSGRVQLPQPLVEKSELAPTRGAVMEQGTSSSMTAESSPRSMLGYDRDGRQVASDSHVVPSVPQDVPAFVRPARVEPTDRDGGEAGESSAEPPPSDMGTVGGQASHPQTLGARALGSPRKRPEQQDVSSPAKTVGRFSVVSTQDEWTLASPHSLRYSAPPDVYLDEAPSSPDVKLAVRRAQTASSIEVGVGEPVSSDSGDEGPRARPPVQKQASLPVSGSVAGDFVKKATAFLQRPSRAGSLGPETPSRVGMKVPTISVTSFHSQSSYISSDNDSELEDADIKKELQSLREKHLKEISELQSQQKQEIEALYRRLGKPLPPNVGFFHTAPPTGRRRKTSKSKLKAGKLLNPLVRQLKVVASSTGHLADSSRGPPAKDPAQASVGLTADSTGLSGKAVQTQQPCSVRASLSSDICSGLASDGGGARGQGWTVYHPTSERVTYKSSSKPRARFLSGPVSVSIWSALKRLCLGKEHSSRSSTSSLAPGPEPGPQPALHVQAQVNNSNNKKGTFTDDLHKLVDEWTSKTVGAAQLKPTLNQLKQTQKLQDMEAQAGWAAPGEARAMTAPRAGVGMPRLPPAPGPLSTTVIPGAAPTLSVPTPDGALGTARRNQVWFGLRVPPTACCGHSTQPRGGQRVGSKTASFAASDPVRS

[11] = molecular target: Serine/threonine-protein kinase 10 (Homo sapiens) (UniProt O94804); experiment: Inhibition of LOK Lys1 labeling site harbouring NKETGALAAAKVIETK in human A-375 cells at 0.05 uM by KiNativ Profiling analysis relative to control; type: cell-based
Sequence of Serine/threonine-protein kinase 10 (Homo sapiens) (O94804 whole entry, looked up): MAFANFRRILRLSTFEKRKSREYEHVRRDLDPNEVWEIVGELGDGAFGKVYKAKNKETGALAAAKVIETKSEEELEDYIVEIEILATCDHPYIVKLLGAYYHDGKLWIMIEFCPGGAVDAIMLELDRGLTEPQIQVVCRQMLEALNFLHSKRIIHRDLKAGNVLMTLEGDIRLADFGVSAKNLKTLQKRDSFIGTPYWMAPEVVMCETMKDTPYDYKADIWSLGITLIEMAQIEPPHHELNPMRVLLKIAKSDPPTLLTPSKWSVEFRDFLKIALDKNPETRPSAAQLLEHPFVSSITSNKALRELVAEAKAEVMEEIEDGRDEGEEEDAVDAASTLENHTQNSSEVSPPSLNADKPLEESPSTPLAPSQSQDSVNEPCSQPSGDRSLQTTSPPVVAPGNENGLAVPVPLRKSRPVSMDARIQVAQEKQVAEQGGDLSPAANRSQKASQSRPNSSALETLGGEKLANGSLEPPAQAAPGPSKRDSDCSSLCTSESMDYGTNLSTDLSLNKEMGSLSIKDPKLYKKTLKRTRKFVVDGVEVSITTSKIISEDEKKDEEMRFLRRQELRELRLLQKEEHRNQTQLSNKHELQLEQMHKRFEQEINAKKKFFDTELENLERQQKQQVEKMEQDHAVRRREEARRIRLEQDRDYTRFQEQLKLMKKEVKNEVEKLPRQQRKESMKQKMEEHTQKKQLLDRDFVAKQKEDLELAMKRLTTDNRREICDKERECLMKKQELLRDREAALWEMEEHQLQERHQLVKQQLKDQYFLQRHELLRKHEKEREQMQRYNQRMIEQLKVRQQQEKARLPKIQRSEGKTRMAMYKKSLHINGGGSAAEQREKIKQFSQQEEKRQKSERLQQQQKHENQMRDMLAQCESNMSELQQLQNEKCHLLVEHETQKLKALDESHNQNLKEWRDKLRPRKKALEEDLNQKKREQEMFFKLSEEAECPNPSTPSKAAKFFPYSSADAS

[12] = molecular target: Serine/threonine-protein kinase MARK2 (Homo sapiens) (UniProt Q7KZI7); experiment: Inhibition of MARK2 Lys1 labeling site in human A-375 cells at 0.05 uM by KiNativ Profiling analysis relative to control; type: cell-based
[13] = molecular target: Serine/threonine-protein kinase WNK4 (Homo sapiens) (UniProt Q96J92); experiment: Inhibition of Wnk4 Lys2 labeling site in human A-375 cells at 0.05 uM by KiNativ Profiling analysis relative to control; type: cell-based
[14] = Inhibition of p70S6K Lys2 labeling site in human A-375 cells at 5 uM by KiNativ Profiling analysis relative to control; settings: condition cancer

Compound	inhibition at 0.5 µM [1]	inhibition [2]	inhibition [3]	inhibition [4]	inhibition [5]	inhibition [6]	inhibition [7]	inhibition [8]	inhibition [9]	inhibition [10]	inhibition [11]	inhibition [12]	inhibition [13]	inhibition at 5 µM [14]
CNc1cc(Oc2cc(C(=O)Nc3cc(-n4cnc(C)c4)cc(C(F)(F)F)c3)ccc2C)ncn1	100%	–	–	–	–	–	–	–	–	–	–	–	–	–
CCN1CCN(Cc2ccc(NC(=O)c3ccc(C)c(Oc4ccnc5[nH]ccc45)c3)cc2C(F)(F)F)CC1	–	65.4%	97.6%	32.1%	56.6%	0.4%	8.7%	-0.5%	3.1%	11.4%	47.2%	1.2%	0.1%	-45.5%
CCN1CCN(Cc2ccc(NC(=O)c3ccc(C)c(/C=C/c4cnc5[nH]ccc5c4OC)c3)cc2C(F)(F)F)CC1	–	11.5%	73.4%	12.2%	21.3%	33.3%	26%	7.8%	27.3%	15.3%	34.5%	3%	-9.1%	-15.2%
CNc1cc(Oc2cc(C(=O)Nc3cc(N4CCN(C)CC4)cc(C(F)(F)F)c3)ccc2C)ncn1	100%	–	–	–	–	–	–	–	–	–	–	–	–	–
